Bioassay records as filed in PubChem.
BAP1 inh = blocks human BAP1 ubiquitin-AMC hydrolysis. calls only at 20 µM. recombinant BAP1, Ub-AMC hydrolysis fluorescence kinetic; stronger effect = lower value. Q92560. 72,000 compounds, 0.48% hits;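 active = activity remaining at or below 50% of control, provided the compound also passes the data quality filters; inactive = the rest, including low values that fail the filters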;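 also: 100% = DMSO wells rate and 0% = substrate alone blank rate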
WNV protease inh = blocks West Nile virus NS2B-NS3 protease activity; WNV NS2B-NS3 protease, fluorogenic substrate Ex360/Em465; stronger effect = lower value; 65,000 compounds, 0.18% hits; P06935; z-score (test concentration not listed); in the data active = z-score below about -3
TNAP act DEA = human TNAP activation, intermediate phosphate acceptor; P05186; purified TNAP, CDP-star luminescence, 100 mM DEA, 30 min; stronger effect = higher value; scale: 0 levamisole-inhibited, 1 vehicle-only enzyme; activation factor at 20 µM; 64,000 tested, under 10 active;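 active = activation factor of at least 2 at 20 µM, relative to controls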
Target sequence (P05186 whole entry, looked up): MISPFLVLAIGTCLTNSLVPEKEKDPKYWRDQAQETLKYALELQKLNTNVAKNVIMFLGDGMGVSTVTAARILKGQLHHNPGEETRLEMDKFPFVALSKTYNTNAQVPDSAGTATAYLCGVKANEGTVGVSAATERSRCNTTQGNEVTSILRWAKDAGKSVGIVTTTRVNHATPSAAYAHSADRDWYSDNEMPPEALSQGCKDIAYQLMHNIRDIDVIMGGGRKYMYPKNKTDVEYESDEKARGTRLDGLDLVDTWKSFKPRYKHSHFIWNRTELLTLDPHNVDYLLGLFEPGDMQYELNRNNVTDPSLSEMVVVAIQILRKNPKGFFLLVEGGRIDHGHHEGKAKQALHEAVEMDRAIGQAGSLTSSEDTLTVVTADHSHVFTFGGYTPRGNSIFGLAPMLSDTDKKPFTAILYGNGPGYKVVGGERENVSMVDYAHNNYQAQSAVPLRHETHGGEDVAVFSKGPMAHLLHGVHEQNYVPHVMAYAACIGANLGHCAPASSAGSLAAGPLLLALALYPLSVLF
Ecoli tolC = growth inhibitors of E. coli BW25113 tolC mutant; OD615; growth inhibition, % at 10 µM (by protocol); 65,000 compounds, 2.2% hits; AID 573;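 active = growth inhibition at or above a cutoff equal to the mean over every tested compound plus 3 SD, cut at about 60% in these data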;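 also: growth measured after 20 h incubation at 37 °C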
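test system = E. coli BW25113 ΔtolC::kan bacteria | medium = LB with kanamycin 50 µg/mL | signal = OD at 615 nm | schedule = 37 °C, 20 h exposure | evaluation = % inhibition of E. coli growth | compound dosing = one dose of 10 µM final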
Ecoli WT expand = E. coli BW25113 growth inhibition, expanded screen. 98,000 compounds, 0.15% hits. AID 710. OD600 absorbance. growth inhibition, % at 100 µM;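 active = growth inhibition above about 50% at one test dose, limit read from the data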;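 also: growth measured after 20 h incubation at 37 °C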
Numbers without * were called inactive; i = inactive; · = no result shown; + = active, no number. Shown is part of a subset that was picked to be rich in hits.

SMILES	BAP1 inh	WNV protease inh	TNAP act DEA	Ecoli tolC	Ecoli WT expand
Cc1oc2c(CN(C)C)c(O)ccc2c(=O)c1-c1ccc2ccccc2n1	i	-3.1*	1	-9	6
COc1ccc(NCC(O)Cn2c3ccc(Cl)cc3c3cc(Cl)ccc32)c(OC)c1 (configuration not stated)	i	·	·	·	·
CCC1CCCCN1S(=O)(=O)c1ccc(C(=O)Nc2nnc(-c3ccccc3Cl)o2)cc1 (configuration not stated)	i	2	0.8	100*	-2
O=c1nc(N2CCOCC2)c(Cl)cn1-c1nc(-c2ccccc2)oc1-c1ccccc1	i	·	·	·	·
N=c1c2c(-c3ccccc3)c(-c3ccccc3)n(Cc3ccco3)c2ncn1Cc1ccco1	i	-1	1	64*	18
O=C(COc1ccccc1)Nc1ccccc1N1CCCCC1	i	-0.37	0.9	92*	6
Cc1ccc2oc(=O)n(CCCOc3ccccc3)c2c1	i	-0.58	0.9	47	2
CC1CCc2c(sc(N)c2C(=O)Nc2ccc(Br)cc2)C1 (configuration not stated)	i	·	·	·	·
CCc1cc2cc(C(=O)N3CCN(c4ccccc4)CC3)sc2s1	·	·	·	·	-13
Cn1c(Oc2ccccc2NCc2cc(Br)ccc2O)cc(=O)n(C)c1=O	i	-0.94	0.9	65*	10
COc1ccc(-c2noc(CN3CCC(Cc4ccccc4)CC3)n2)cc1	·	-0.32	0.8	67*	·
O=S(=O)(c1ccc2c(c1)OCCO2)N1CCN(c2nc3ccccc3s2)CC1	·	0.5	1	7	-3
CCC1CCCCN1S(=O)(=O)c1ccc(S(=O)(=O)N(Cc2cccs2)C2CC2)cc1 (configuration not stated)	i	-0.05	0.8	25	-19
Cc1ccc(C(C(=O)NC2CCCC2)N(Cc2cccs2)C(=O)CNC(=O)c2cccs2)o1 (configuration not stated)	i	-0.21	1	66*	-11
CCC(NC(=O)Nc1nnc(C(F)(F)F)s1)(C(F)(F)F)C(F)(F)F	i	-0.89	0.9	4	58*
CCOC(=O)c1cc(CC)sc1NC(=O)Cc1ccsc1	i	-0.51	0.9	73*	5
COc1ccc(S(=O)(=O)n2cnc3cc(C)c(C)cc32)cc1C	i	2	1	77*	-1
COC(=O)c1ccc(S(=O)(=O)N(Cc2cc3cc4c(cc3[nH]c2=O)OCO4)C2CCCCC2)cc1	+	-0.1	0.9	-16	·
Brc1cccc(-c2cnc3n2CCCCC3)c1	i	-4.2*	0.8	6	24
CC(C)Cc1cc(C(=O)Nc2sc3c(c2C#N)CCCC3)no1	i	1.3	0.9	79*	-2
CCn1c(=N)n(CC(=O)C23CC4CC(CC(C4)C2)C3)c2ccccc21	i	-0.23	1	99*	17
CCCCn1c(NC(=O)CC)c(C#N)c2nc3ccccc3nc21	i	-0.15	0.9	20	-11
Cc1nn2c(=O)cc(COC(=O)c3ccc(S(=O)(=O)N4CCCCC4)cc3)nc2s1	·	·	·	·	-2
Cc1[nH]n2c(=O)cc(C(C)(C)C)nc2c1-c1ccccc1	i	3	2*	100*	11
CCCCCc1nnc(NC(=O)CCCC)s1	i	·	·	·	·
SMILES	BAP1 inh	WNV protease inh	TNAP act DEA	Ecoli tolC	Ecoli WT expand
CCOC(=O)c1c(C)[nH]c2cc(Br)c(OC)cc12	·	·	0.9	1	5
COc1ccccc1OC(=O)c1cc(-c2ccc(C)cc2)nc2ccccc12	i	·	·	·	·
Cc1ccc(/C(O)=C2\C(=O)C(=O)N(c3cc(C)on3)C2c2cccc(Br)c2)cc1 (configuration not stated)	i	-1.2	0.9	65*	-7
CCN1C(=O)c2cccc3c(NC(=O)c4ccc(OC)cc4OC)ccc1c23	i	·	·	·	·
Oc1ccccc1-c1nc(NCC2CCCO2)c2ccccc2n1 (configuration not stated)	i	0.62	0.9	66*	-5
CCn1c(C)cc2c(c1=O)C(c1ccccc1)C(C(=O)OC)=C(N)O2 (configuration not stated)	·	·	·	·	-2
CNc1ccc(C(O)(C(F)(F)F)C(F)(F)F)cc1C(O)(C(F)(F)F)C(F)(F)F	i	-0.63	0.8	62*	1
CCOC(=O)C1=C(C)NC(=S)NC1c1cc(OC)ccc1OC (configuration not stated)	i	·	·	·	·
C=CCn1c(-c2ccc(C)cc2)csc1=Nc1ccc(Cl)cc1	i	·	·	·	·
